Bioassay records from PubChem.
In the library only some 0.23% were active in any assay of this set; here they are far more common.
Bim-Bcl-W: inhibitors of Bim-Bcl-W interaction, human | Q92843 | inhibition, % at 10 µM | 0.02% of 190,000 active | bead-based flow cytometry, Bim peptide-Bcl-W binding;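 note: 0% = bound tracer without compound and 100% = peptide blocker; higher means less fluorescent Bim peptide bound to Bcl-W beads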
Bcl-XL Bim block: inhibitors of Bim-Bcl-XL interaction, human; Q07817; Bim peptide-Bcl-XL binding, bead flow cytometry, fluorescence; inhibition, % at 10 µM; 0.04% of 190,000 active; AID 1007
Bim-Bfl-1: disrupts Bim binding to human Bfl-1; Q16548; Bead-based flow cytometry, Bim-Bfl-1 binding inhibition; inhibition, % at 10 µM; 0.12% of 190,000 active;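 note: 0% = wells without compound plus tracer and 100% = blocker peptide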
Target sequence (Q16548 whole entry, looked up): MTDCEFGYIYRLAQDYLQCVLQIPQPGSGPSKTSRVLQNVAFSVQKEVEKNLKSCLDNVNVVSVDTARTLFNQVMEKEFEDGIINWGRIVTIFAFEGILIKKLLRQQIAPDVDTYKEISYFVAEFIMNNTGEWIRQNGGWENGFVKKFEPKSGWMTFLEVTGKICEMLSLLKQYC
Bim-Bcl-B: inhibitors of Bim-Bcl-B interaction, human; inhibition, % at 10 µM; Q9HD36; 0.073% of 190,000 active; bead-based flow cytometry, Bim peptide-Bcl-B binding;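 note: 0% = tracer peptide without compound and 100% = reference inhibitor peptide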
Target sequence (Q9HD36 whole entry, looked up): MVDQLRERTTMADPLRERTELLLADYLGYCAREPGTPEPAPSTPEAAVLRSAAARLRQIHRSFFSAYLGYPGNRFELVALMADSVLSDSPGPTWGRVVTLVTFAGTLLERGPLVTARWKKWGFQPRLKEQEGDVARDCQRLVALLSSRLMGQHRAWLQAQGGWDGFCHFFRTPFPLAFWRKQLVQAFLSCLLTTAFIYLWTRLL
Rad51 HR inh: Rad51 (human) homologous recombination inhibition | hRad51 DNA strand exchange, fluorescence dequenching | Q06609 | inhibition, % at 10 µM | 0.085% of 200,000 active;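 active = inhibition above 40% at the single screening dose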;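 note: 0% = DMSO control wells and 100% = blanks with heterologous ssDNA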
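System: human Rad51 nucleoprotein filaments preassembled on unlabelled ssDNA. Reagent: labelled 47-mer dsDNA for strand exchange. Schedule: 30-min compound preincubation and 15-min exchange, both room temperature. Measured by: FRET fluorescence dequenching, excitation 485 nm, emission 520 nm. Read-out: Fluorescence-based percent inhibition, control- and blank-normalised. Benchmarks: plate controls and plate blanks.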
Bim-Bcl-2: inhibitors of Bim-Bcl-2 interaction, human; P10415; 0.06% of 190,000 active; inhibition, % at 10 µM; Bead-based flow cytometry, Bim peptide-Bcl-2 binding; in the data active = inhibition above about 40%;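 note: 0% = no compound wells with probe peptide and 100% = reference peptide inhibitor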
Bim-BclXL dose: dose-response confirmed modulator of Bim binding to human Bcl-XL | shares compounds with Bim-Bfl-1 | bead-based flow cytometry | inhibition of binding at 100 µM | 40 tested, under 10 active; call rule not given here
Starred values were filed as active, the others as inactive. Cut-off read from the data, not from the text of the source, unless noted: active = inhibition above about 40%.

What do the screens show for `COc1ccc(C2CN(C)CC2C(=O)c2ccc(F)cc2)cc1Cl` (stereo unspecified)?
Bim-Bcl-W: 2.0; Bcl-XL Bim block: 4.0; Bim-Bfl-1: 59.0*; Bim-Bcl-B: 77.0*; Rad51 HR inh: 22.6; Bim-Bcl-2: 81.0*

Results for CC(C)(C#CCCCCC#CC(C)(C)[N+](C)(C)C)[N+](C)(C)C ?
Rad51 HR inh: 17.3

What do the screens show for `O=C1NC(=O)N(c2ccccc2)C(=O)/C1=C/c1coc2ccc(O)cc2c1=O`?
Rad51 HR inh: -21.3

Results for CC(C)(C)P(=O)(N1CCOCC1)N1CCOCC1 ?
Bim-Bcl-W: 0.0; Bcl-XL Bim block: -1.0; Bim-Bfl-1: -1.0; Bim-Bcl-B: -4.0; Rad51 HR inh: -6.0; Bim-Bcl-2: -2.0

How did O=C(NCCN1CCOCC1)c1ccc(Cl)nc1 do in these assays?
Rad51 HR inh: 40.4*

How did Cc1ccc2c(c1)C1CN(C)CCC1N2C(=S)Nc1cccnc1 (stereo unspecified) do in these assays?
Bim-Bcl-W: -1.0; Bcl-XL Bim block: -2.0; Bim-Bfl-1: -4.0; Bim-Bcl-B: -7.0; Rad51 HR inh: -38.7; Bim-Bcl-2: -3.0

Results for O=P(OCC(F)(F)C(F)F)(N1CCOCC1)N1CCOCC1 ?
Bim-Bcl-W: -2.0; Bcl-XL Bim block: -5.0; Bim-Bfl-1: -11.0; Bim-Bcl-B: -9.0; Rad51 HR inh: 88.5*; Bim-Bcl-2: -12.0

What do the screens show for `COC(=O)C1C2c3ccccc3OC1(C)N=c1s/c(=C/c3cnn(C)c3C)c(=O)n12` (stereo unspecified)?
Bim-Bcl-W: 19.0; Bcl-XL Bim block: 18.0; Bim-Bfl-1: 11.0; Bim-Bcl-B: 73.0*; Rad51 HR inh: 6.5; Bim-Bcl-2: 27.0

How did Cc1nn(Cc2ccccc2)c(C)c1C(=O)OCC(=O)Nc1cc(S(C)(=O)=O)ccc1Cl do in these assays?
Bim-Bcl-W: 4.0; Bcl-XL Bim block: 2.0; Bim-Bfl-1: 6.0; Bim-Bcl-B: -5.0; Rad51 HR inh: -1.7; Bim-Bcl-2: -3.0

What do the screens show for `O=C1NC(=O)C2(Cc3c(nc4ccccn4c3=O)N3CCCCCC32)C(=O)N1Cc1ccccc1` (stereo unspecified)?
Bim-Bcl-W: 0.0; Bcl-XL Bim block: -4.0; Bim-Bfl-1: -1.0; Bim-Bcl-B: 59.0*; Rad51 HR inh: 1.7; Bim-Bcl-2: 4.0; Bim-BclXL dose: 3.82

Results for Cc1ccc2c(c1)C1CN(C)CCC1N2C(=O)Nc1cccc(Cl)c1 (stereo unspecified) ?
Bim-Bcl-W: 16.0; Bcl-XL Bim block: 19.0; Rad51 HR inh: -1.4; Bim-Bcl-2: 85.0*

What do the screens show for `Cc1ccc(-c2nc(N3CCOCC3)s[n+]2-c2ccccc2)cc1`?
Bim-Bcl-W: 4.0; Bcl-XL Bim block: 11.0; Bim-Bfl-1: 53.0*; Bim-Bcl-B: -42.0; Rad51 HR inh: 6.0; Bim-Bcl-2: 13.0

Results for CCCCCn1c(N)c(C(=O)NCCN2CCOCC2)c2nc3ccccc3nc21 ?
Bim-Bcl-W: -1.0; Bcl-XL Bim block: 1.0; Bim-Bfl-1: 1.0; Bim-Bcl-B: -4.0; Rad51 HR inh: -1.8; Bim-Bcl-2: 0.0

What do the screens show for `CCOC(=O)c1cc(C(O)(C(=O)OC)C(F)(F)F)c(/N=C/N(C)C)o1` (stereo unspecified)?
Bim-Bcl-W: 1.0; Bcl-XL Bim block: -4.0; Bim-Bfl-1: -9.0; Bim-Bcl-B: -8.0; Rad51 HR inh: -3.5; Bim-Bcl-2: -5.0
